Results on three compounds are retold here after ChEMBL document CHEMBL1155221, “Identification of novel indanylsulfonamide guanylhydrazones as potent 5-HT6 serotonin receptor antagonists” (J Med Chem, 2009).

Experiment [1] addresses T1, 5-hydroxytryptamine receptor 6 (Homo sapiens, UniProt P50406). The experiment is described as follows: Displacement of [3H]LSD from human recombinant 5HT6 receptor expressed in HEK293 cells after 60 mins by liquid scintillation counting. Type of experiment: cell-based. Put shortly: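 Competition binding on membranes from HEK-293 cells expressing recombinant human 5-HT6 receptor, with [3H]-LSD as radioligand. […] Values are mean ± SEM of three experiments.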
Background: Loss of bound radioactivity is the signal in a displacement assay; it reports binding, not function.

In experiment [2] the target is T1, 5-hydroxytryptamine receptor 6. The experiment is described as follows: Antagonist activity at human 5HT6 receptor expressed in HEK293F cells assessed as inhibition of 5-HT-stimulated cAMP production after 30 mins by HTRF assay. Type of experiment: functional, cell-based. In a few lines: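 HEK-293F cells stably expressing human 5-HT6 receptor. Compounds were tested against 5-HT-stimulated cAMP production, with cAMP read by homogeneous time-resolved fluorescence (HTRF). Antagonism expressed as Imax and IC50. Data are mean ± SEM of three experiments.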
Background: cAMP levels reflect the balance of adenylyl cyclase and phosphodiesterase activity.

Experiment [3] addresses T2, 5-hydroxytryptamine receptor 1A (Homo sapiens, UniProt P08908).
T2 sequence (P08908 whole entry): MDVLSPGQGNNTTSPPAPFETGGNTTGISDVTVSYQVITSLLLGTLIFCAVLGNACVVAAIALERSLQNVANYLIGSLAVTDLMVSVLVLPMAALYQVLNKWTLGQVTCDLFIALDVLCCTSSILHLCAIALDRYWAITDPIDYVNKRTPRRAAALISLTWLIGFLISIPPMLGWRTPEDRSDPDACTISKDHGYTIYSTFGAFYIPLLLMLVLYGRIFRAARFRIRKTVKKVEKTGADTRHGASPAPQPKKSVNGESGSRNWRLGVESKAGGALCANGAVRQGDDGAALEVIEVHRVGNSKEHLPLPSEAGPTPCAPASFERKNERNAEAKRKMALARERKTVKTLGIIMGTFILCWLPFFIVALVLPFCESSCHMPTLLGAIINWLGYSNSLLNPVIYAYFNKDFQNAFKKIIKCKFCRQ
The experiment is described as follows: Inhibition of human 5HT1A receptor.

For experiment [4], the target named is T1, 5-hydroxytryptamine receptor 6. Description: Inhibition of [3H]LSD binding to human recombinant 5HT6 receptor expressed in HEK293 cells at 100 nM after 60 mins by liquid scintillation counting. The experiment is classed as cell-based. In a few lines:
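Single-point competition at 100 nM test compound against [3H]-LSD on membranes from HEK-293 cells expressing recombinant human 5-HT6 receptor. Percent inhibition of radioligand binding reported.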

The target of experiment [5] is T3, Adrenergic receptor alpha-1 (Rattus norvegicus, UniProt P15823+P23944+P43140).
T3 sequence (P15823 whole entry): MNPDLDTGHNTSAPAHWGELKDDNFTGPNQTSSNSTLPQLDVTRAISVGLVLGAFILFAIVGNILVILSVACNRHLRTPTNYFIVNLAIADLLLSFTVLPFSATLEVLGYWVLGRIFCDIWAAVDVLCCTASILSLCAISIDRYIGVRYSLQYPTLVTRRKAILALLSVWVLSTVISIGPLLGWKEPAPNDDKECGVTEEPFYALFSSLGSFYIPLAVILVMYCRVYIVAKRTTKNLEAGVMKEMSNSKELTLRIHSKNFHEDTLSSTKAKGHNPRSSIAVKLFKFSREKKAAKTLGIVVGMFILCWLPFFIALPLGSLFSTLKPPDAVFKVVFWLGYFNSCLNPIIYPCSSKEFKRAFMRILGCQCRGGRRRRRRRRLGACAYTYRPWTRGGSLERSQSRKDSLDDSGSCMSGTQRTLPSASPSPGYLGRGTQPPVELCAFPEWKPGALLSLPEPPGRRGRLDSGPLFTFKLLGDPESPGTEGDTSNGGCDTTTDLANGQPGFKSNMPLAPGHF
T3 sequence (P23944 whole entry): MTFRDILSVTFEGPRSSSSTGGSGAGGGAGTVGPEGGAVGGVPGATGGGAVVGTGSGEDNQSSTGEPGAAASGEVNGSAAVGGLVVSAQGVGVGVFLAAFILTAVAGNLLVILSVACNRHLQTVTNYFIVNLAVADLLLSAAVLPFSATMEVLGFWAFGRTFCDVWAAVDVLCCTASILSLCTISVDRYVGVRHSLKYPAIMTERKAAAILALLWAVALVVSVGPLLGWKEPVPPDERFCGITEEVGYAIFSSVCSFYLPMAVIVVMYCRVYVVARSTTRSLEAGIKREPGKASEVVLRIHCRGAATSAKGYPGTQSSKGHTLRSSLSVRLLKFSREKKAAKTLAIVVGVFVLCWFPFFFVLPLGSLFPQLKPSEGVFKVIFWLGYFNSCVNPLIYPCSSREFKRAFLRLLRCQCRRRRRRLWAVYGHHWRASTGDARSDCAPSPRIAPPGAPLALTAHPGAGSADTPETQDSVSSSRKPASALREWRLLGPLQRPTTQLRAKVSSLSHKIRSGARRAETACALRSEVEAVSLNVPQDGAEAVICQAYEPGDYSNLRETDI
T3 sequence (P43140 whole entry): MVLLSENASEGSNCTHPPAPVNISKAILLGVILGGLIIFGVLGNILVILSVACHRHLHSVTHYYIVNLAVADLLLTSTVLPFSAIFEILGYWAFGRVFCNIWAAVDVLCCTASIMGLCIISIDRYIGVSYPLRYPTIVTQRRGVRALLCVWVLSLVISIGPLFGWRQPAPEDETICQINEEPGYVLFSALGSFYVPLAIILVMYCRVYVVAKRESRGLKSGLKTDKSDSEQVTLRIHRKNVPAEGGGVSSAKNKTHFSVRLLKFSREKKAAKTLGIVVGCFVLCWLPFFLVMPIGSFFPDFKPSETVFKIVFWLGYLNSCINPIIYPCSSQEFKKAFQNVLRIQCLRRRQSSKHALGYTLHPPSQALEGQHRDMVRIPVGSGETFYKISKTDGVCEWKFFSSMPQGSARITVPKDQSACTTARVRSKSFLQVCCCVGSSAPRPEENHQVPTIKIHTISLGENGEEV
Description: Inhibition of rat alpha 1 adrenoceptor.

In experiment [6] the target is Sodium-dependent serotonin transporter (Homo sapiens, UniProt P31645). Description: Inhibition of human SERT.
Sequence of Sodium-dependent serotonin transporter (P31645 whole entry): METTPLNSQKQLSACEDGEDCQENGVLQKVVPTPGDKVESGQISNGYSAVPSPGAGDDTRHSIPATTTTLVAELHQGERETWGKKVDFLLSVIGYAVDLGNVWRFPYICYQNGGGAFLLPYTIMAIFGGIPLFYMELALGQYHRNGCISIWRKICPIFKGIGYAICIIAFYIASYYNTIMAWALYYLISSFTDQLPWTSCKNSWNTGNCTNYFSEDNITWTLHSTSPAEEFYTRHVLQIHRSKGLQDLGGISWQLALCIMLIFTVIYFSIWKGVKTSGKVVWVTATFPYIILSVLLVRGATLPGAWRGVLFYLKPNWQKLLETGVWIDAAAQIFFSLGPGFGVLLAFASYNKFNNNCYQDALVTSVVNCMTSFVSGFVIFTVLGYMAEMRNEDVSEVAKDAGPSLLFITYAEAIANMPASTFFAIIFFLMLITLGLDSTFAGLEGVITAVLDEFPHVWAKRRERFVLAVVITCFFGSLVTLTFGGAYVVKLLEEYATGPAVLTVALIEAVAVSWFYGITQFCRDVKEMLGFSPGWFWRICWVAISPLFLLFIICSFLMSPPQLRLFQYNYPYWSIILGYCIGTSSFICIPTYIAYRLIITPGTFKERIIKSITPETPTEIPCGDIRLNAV

T1 sequence (P50406 whole entry): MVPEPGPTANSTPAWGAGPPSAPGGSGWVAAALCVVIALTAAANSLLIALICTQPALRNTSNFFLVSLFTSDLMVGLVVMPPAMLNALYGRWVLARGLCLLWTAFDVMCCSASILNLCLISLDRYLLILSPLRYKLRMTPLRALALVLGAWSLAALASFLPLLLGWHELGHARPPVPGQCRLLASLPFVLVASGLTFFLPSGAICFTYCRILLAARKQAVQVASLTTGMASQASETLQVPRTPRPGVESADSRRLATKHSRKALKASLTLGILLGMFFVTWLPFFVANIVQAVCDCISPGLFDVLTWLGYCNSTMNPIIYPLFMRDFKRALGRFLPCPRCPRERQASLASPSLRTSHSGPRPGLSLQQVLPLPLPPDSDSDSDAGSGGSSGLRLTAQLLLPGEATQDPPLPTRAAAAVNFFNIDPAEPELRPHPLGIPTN

Turning to `CC1Cc2ccc(NS(=O)(=O)c3c(Cl)nc4sccn34)cc2/C1=N/NC(=N)N.Cl` (racemic), the Ki (in general, the dissociation constant of the complex between target and ligand, obtained from inhibition or displacement) in experiment [1] worked out at 1.6 nM. The IC50 (as a rule, the point on the concentration scale where inhibition reaches its midpoint) in experiment [2] is 58 nM; in experiment [3], more than 1000 nM; in experiment [5] it was more than 1000 nM; in experiment [6], more than 1000 nM. In addition, in experiment [4], the inhibition (in general, the drop in the measured response relative to a control, in per cent) was more than 80%.
For `Cl.N=C(N)N/N=C1\CCc2ccc(NS(=O)(=O)c3c(Cl)nc4sccn34)cc21`, the Ki in experiment [1] came to 1.2 nM. Besides, the IC50 in experiment [2] is 96 nM; in experiment [3], more than 10000 nM; in experiment [5], more than 1000 nM; in experiment [6] it was more than 10000 nM. In addition, the inhibition in experiment [4] is more than 80%.
`O=S(=O)(Nc1ccc2c(c1)/C(=N/NC1=NCCN1)CC2)c1c(Cl)nc2sccn12`: in experiment [1], the Ki was found to be 2.2 nM. In addition, the IC50 in experiment [2] was 176 nM; in experiment [5], more than 1000 nM; in experiment [6], more than 10000 nM. The inhibition in experiment [4] is more than 80%.
